Assay outcomes from PubChem.
APJ agonist: agonists of human APJ apelin receptor. P35414. CHO-K1 APJ PathHunter beta-arrestin, luminescence; 0% DMSO wells, 100% apelin. activation, % at 20 µM. hit rate 0.11% among 330,000;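 active = activation more than six SD over the plate average, tested at 20 µM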
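Test system – PathHunter CHO-K1 APJ (AGTRL-1) beta-arrestin reporter cells · Input – 1000 cells/well · Compound – single test compound dose, 20 µM final, 1% DMSO · Times – compound stimulation 90 min at 25 °C, detection 60 min · Technique – beta-gal luminescence · Read-out basis – APJ–arrestin association signal · Control set – negative DMSO alone, positive Apelin-13 at 10 nM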
EBI2 block: blocks human EBI2 receptor beta-arrestin signaling; EBI2 beta-arrestin recruitment, luminescence, 7a,25-OHC stimulated; hit rate 0.81% among 360,000; inhibition, % at 5 µM; AID 651636; in the data active = inhibition above about 38%;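 also: enzyme fragment complementation signal reports receptor beta-arrestin coupling in cells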
CXCR6 block: CXCR6 (human) receptor inhibition | O00574 | CHO-K1 PathHunter CXCR6 beta-arrestin, luminescence | inhibition, % at 20 µM | hit rate 0.36% among 360,000; in the data active = inhibition above about 34%, passing the limit was not always enough;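 also: antagonist mode with CXCL16 agonist at 10 nM final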
APJ antagonist: antagonists of human APJ apelin receptor; CHO-K1 APJ beta-arrestin complementation, luminescence; P35414; inhibition, % at 20 µM; hit rate 0.32% among 330,000;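 active = inhibition above about 40% at 20 µM, limit read from the data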;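 also: cells challenged with 10 nM apelin-13 agonist together with compound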
CCR6 antag: CCR6 (human) receptor antagonism | hit rate 0.49% among 340,000 | inhibition, % at 20 µM | CHO-K1 CCR6 PathHunter beta-arrestin, luminescence, CCL20-stimulated | AID 493098;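 active = compounds whose inhibition of the agonist-driven luminescence signal at 20 µM reaches about 50%, limit read from the data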;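 also: cells stimulated with CCL20 at 14 nM final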
Target sequence (P51684 whole entry, looked up): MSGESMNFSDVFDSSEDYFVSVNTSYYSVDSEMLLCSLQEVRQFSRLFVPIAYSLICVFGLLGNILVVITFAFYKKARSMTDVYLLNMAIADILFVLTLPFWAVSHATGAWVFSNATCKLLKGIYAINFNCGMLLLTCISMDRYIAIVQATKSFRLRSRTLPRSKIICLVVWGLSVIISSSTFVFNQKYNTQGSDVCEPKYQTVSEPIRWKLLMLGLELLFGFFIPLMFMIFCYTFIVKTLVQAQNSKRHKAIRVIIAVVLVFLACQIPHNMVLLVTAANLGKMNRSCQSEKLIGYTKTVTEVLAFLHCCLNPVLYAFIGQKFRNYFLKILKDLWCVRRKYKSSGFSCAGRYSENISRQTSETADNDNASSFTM
EBI2 antag conf: EBI2 (human) antagonism, single concentration confirmation. hit rate 29% among 2,400. inhibition, % at 5 µM. EBI2 beta-arrestin luminescence, 7a,25-OHC antagonism. shares compounds with EBI2 block;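 active = inhibition of at least 50%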
EBI2 agonist: activates EBI2, counter-screen for EBI2 antagonists. shares compounds with EBI2 block. EBI2-expressing cells, agonist mode, luminescence, 60 min; 0% vehicle, 100% 7α,25-dihydroxycholesterol control. activation, % at 5 µM. 2,400 tested, under 10 active;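 active = activation of at least 50%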
bGal counter: inhibits E. coli beta-galactosidase, counter-screen for EBI2 antagonists; purified beta-galactosidase, luminescent Galacton Star, 15 min; hit rate 1% among 2,400; inhibition, % at 5 µM; shares compounds with EBI2 block; AID 652176;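 active = replicate-average signal at least 3 plate SD below neutral wells, shown as high inhibition, flagging enzyme-inhibiting false positives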;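 also: higher means stronger loss of beta-gal luminescence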
Each line names hits and unclear results; the compound was inactive in the other large screens (follow-up assays come after a bar, where shown). Shown are actives, neighbours in structure and some others; about 1.5% of the full set was active somewhere.

OCc1ccccc1SSc1ccccc1CO	none
CC1CCN(Cc2c(C(=O)N/N=C/c3cc(Br)ccc3O)nnn2-c2nonc2N)CC1	none
O=C1c2cccc3cccc(c23)C(=O)N1CCN1CCN(CC(O)COc2ccc3ccccc3c2)CC1 (stereo unspecified)	EBI2 block 49 | EBI2 antag conf inactive | EBI2 agonist inactive | bGal counter inactive
CCOC(=O)c1cnc2ccc(OC)cc2c1Nc1ccc(N2CCN(C)CC2)cc1	EBI2 block 41 | EBI2 antag conf 53 | EBI2 agonist inactive | bGal counter inactive
O=C(Nc1cccc(-c2nnc(-c3ccco3)o2)c1)C(c1ccccc1)c1ccccc1	EBI2 block 77 | EBI2 antag conf inactive | EBI2 agonist inactive | bGal counter inactive
CCOc1ccc(CCN2C(=S)N([C@@H](Cc3ccc(O)cc3)CN3CCC[C@@H]3CN3C(=S)NC[C@@H]3Cc3ccc(O)cc3)C[C@@H]2Cc2ccc(O)cc2)cc1	none (no result: APJ agonist, APJ antagonist, CCR6 antag)
CCOC(=O)c1ccc2ncc(C(=O)OCC)c(Nc3ccc(N4CCOCC4)cc3)c2c1	none
COc1ccc(C(=O)c2ccc(N3CCN(C(=O)c4ccc(F)cc4)CC3)c(F)c2)cc1Br	EBI2 block 65.2 | EBI2 antag conf inactive | EBI2 agonist inactive | bGal counter inactive
COc1cc(OC)cc(C2=Cc3ccc(OC)cc3C(CC(C)=O)N2c2ccc(C#CCCO)cc2)c1 (stereo unspecified)	none (no result: APJ agonist, APJ antagonist, CCR6 antag)
Cc1occc1-c1nnc(SCC(=O)NCCc2ccccc2)n1C(C)c1ccccc1 (stereo unspecified)	EBI2 block 51 | EBI2 antag conf inactive | EBI2 agonist inactive | bGal counter inactive
CCOc1ccccc1OCCCC(=O)N1CCN(S(=O)(=O)c2cccc(F)c2)CC1	none
CNC(=S)N1N=C(c2ccc(Br)cc2)CC1c1ccc(OC)cc1 (stereo unspecified)	EBI2 block 88.0 | EBI2 antag conf 86.7 | EBI2 agonist inactive | bGal counter inactive
CC(C)(C)c1nnc(N/N=C/c2ccccc2)n(N)c1=O	EBI2 block 76.8 | EBI2 antag conf inactive | EBI2 agonist inactive | bGal counter inactive
O=[N+]([O-])c1ccc(Oc2ccc(C(F)(F)F)cn2)cc1	none
CC(=O)C1=C(C)NC(SCC(=O)c2ccccc2)=C(C#N)C1CC(C)C (stereo unspecified)	none
O=C(CCSc1ccc(Cl)cc1)NC12CC3CC(CC(C3)C1)C2	EBI2 block 54.4 | EBI2 antag conf inactive | EBI2 agonist inactive | bGal counter inactive
COCCOC(=O)c1c(NC(=O)CN2CCOCC2)sc(C(N)=O)c1C	none
COc1ccc(OCC(=O)N2CCC3(CC2)CC(=O)c2ccccc2O3)cc1	EBI2 block 77.4 | EBI2 antag conf 60.7 | EBI2 agonist inactive | bGal counter inactive
Cc1ccc(C(=O)NN2C(=O)/C(=C/c3cn(C)c4ccccc34)SC2=S)cc1	none (no result: APJ agonist, APJ antagonist)
Cc1ccc(-n2nnnc2-c2ccccc2Br)cc1	EBI2 block 38 | EBI2 antag conf inactive | EBI2 agonist inactive | bGal counter inactive
CCCCNc1ncnc2sc3c(c12)CCN(CCC)C3	none
COCCCNC(=O)CC(NS(=O)(=O)c1ccc(Cl)cc1)c1ccc(OC)cc1 (stereo unspecified)	none
CC(C)CCNc1nnnc2c1sc1nc(N3CCOCC3)c3c(c12)CC(C)(C)SC3	EBI2 block 51.9 | EBI2 antag conf inactive | EBI2 agonist inactive | bGal counter inactive
c1ccc(-c2cn(-c3ccccc3)c3ncnc(NCCCN4CCOCC4)c23)cc1	EBI2 block 62 | EBI2 antag conf inactive | EBI2 agonist inactive | bGal counter inactive
CCCCOC(=O)CSc1nc(N)c(C#N)c(-c2ccc(OCC)cc2)c1C#N	none
NC(C(=O)O)C1ON=C(Cl)C1O (stereo unspecified)	none (no result: APJ agonist, APJ antagonist)
Cc1cc(OCC(=O)N2CCN(c3ccccn3)CC2)c(C)cc1Br	EBI2 block 53.1 | EBI2 antag conf inactive | EBI2 agonist inactive | bGal counter inactive
CC(=O)N1CCOc2ccc(S(=O)(=O)N3CCC(C(=O)NCc4ccc(C)cc4)CC3)cc21	EBI2 block 94 | EBI2 antag conf 85 | EBI2 agonist inactive | bGal counter inactive
CNC(=S)N1N=C(c2ccc(C)cc2)CC1c1ccc(Br)cc1 (stereo unspecified)	EBI2 block 81 | EBI2 antag conf 65 | EBI2 agonist inactive | bGal counter inactive
CC(SC(=S)N(C)Cc1cccs1)C(=O)O (stereo unspecified)	none
C[C@H](CO)N1C[C@H](C)[C@@H](CN(C)S(=O)(=O)c2cn(C)cn2)Oc2c(NC(=O)Nc3ccc4c(c3)OCO4)cccc2C1=O	none
CC(=O)c1ccc(S(=O)(=O)N2CCN(C(=O)CSc3ccc(C)c(C)c3)CC2)cc1	EBI2 block 70.2 | EBI2 antag conf inactive | EBI2 agonist inactive | bGal counter inactive
O=C(O)Cn1c(=O)c(F)cn(C2CCCO2)c1=O (stereo unspecified)	none
Cc1nc2c(OCc3ccccc3)cccn2c1N(C)C(=O)C1CCCCC1	none (no result: APJ agonist, APJ antagonist, CCR6 antag)
COc1ccccc1C(=O)NC(CCSC)C(=O)OCC(=O)N1CCN(S(=O)(=O)c2ccc(C)cc2)CC1 (stereo unspecified)	none (no result: APJ agonist, APJ antagonist)
O=C(O)CC(Sc1n[nH]c(=S)s1)C(=O)O (stereo unspecified)	none
Cc1ccc(N(C)C(=O)N2CCN(S(=O)(=O)c3ccc(C)cc3)CC2)cc1	none
COc1ccccc1N1CCN(C(=O)/C=C/c2ccc3c(c2)OCO3)CC1	EBI2 block 78 | EBI2 antag conf 56 | EBI2 agonist inactive | bGal counter inactive
O=[N+]([O-])c1cnccc1-n1nnc2ccccc21	none (no result: APJ agonist, APJ antagonist, CCR6 antag)
COc1cc(/C=C(\C#N)C(=O)c2c(C)[nH]c3ccccc23)cc(OC)c1OC	EBI2 block 44.8 | EBI2 antag conf inactive | EBI2 agonist inactive | bGal counter inactive
Cc1cc(C)c2oc(C(=O)N3CCN(C)CC3)cc(=O)c2c1	none
Clc1ccc(-c2csc3ncnc(N4CCc5ccccc5C4)c23)cc1	EBI2 block 44.4 | EBI2 antag conf inactive | EBI2 agonist inactive | bGal counter inactive
CCCCCNC(=O)CCCCn1c(=O)[nH]c2cc(OCC)c(OCC)cc2c1=O	none
COc1ccc(OC)c(NC(=O)CN(c2ccc(C)cc2)S(=O)(=O)c2c(C)noc2C)c1	EBI2 block 48.2 | EBI2 antag conf inactive | EBI2 agonist inactive | bGal counter inactive
O=C(CSc1ccc(Cl)cc1)N1CCN(c2c(Cl)cccc2[N+](=O)[O-])CC1	EBI2 block 94.0 | EBI2 antag conf 86.4 | EBI2 agonist inactive | bGal counter inactive
CSc1c(C#N)c(N)nc2sc(C(=O)c3ccc(Cl)c(Cl)c3)c(N)c12	none (no result: EBI2 block, CXCR6 block)
